# Compound activity from PubChem BioAssay.
# In the library only some 0.75% were active in any assay of this set; here they are far more common.
# Rad51 HR inh: blocks human Rad51 in homologous recombination | 200,000 compounds, 0.085% hits | hRad51 DNA strand exchange, fluorescence dequenching | inhibition, % at 10 µM | Q06609;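 active = inhibition above 40% at the single screening dose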
#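 Material: hRad51 filaments on single-stranded DNA; Reagent: Donor/quencher-labelled 47-bp dsDNA substrate; Compound: 10 µM final, single point; Schedule: 37 °C 15-min filament assembly, 30-min compound preincubation, 15-min exchange; Technique: FRET fluorescence, excitation 485 nm, emission 520 nm; Benchmarks: control wells and blank wells on each plate.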
# Tb hexokinase: blocks Trypanosoma brucei hexokinase 1 activity; recombinant TbHK1, G6PDH-coupled NADH A340; inhibition, % at 10 µM; 220,000 compounds, 0.11% hits; AID 1430;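 active = inhibition of 50% or more in the single-dose primary screen; inactive = inhibition below 50%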
# p47phox inh: blocks human p47phox regulatory protein of NADPH oxidases; 220,000 compounds, 0.53% hits; AID 1274; P14598; p47phox/p22phox peptide binding, fluorescence polarization, 2 h; inhibition, % at 24.7 µM;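 active = inhibition above about 30%, limit read from the data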
# Target sequence (P14598 whole entry, looked up): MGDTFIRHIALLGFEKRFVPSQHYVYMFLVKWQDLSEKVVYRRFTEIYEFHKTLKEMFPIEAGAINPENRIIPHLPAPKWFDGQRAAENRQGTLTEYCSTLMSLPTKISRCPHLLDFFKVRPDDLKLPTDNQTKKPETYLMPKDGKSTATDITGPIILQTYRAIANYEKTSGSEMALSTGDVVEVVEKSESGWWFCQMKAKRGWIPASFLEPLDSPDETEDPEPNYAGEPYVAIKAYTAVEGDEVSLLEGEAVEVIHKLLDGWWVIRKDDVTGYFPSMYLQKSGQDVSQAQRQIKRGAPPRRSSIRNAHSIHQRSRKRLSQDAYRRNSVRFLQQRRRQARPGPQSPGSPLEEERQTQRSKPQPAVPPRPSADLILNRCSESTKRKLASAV
# MDM2 E3 inh: blocks human Mdm2 ubiquitin ligase activity | Q00987 | cell-based MDM2 ubiquitination luciferase reporter, 2 h; 0 = plate control, 100 = twice control, blank-subtracted | signal enhancement, % at 5 µM | 210,000 compounds, 0.11% hits;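 active = signal enhancement of 30% or more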;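 also: luminescence tracks abundance of the self-degrading MDM2-luciferase fusion protein; higher signal means inhibition of MDM2 E3 ligase activity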
#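 Material: stable MDM2–luciferase fusion reporter cells / Quantity: 2000 cells/well / Dosing: single 5 µM compound dose, 0.2% final DMSO / Buffer or medium: DMEM / Schedule: 4 h cell settling then 2 h compound exposure, 37 °C / Detection: luminescence with SteadyLite reagent, 15 min at room temperature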
# G6PDH counter: Leuconostoc glucose-6-phosphate dehydrogenase inhibition, counter-screen; inhibition, % at 10 µM; 210 compounds, 7% hits; AID 2516; shares compounds with Tb hexokinase; purified G6PDH, NADH absorbance, 1 h;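 active = at least 50% inhibition in the glucose-6-phosphate dehydrogenase coupled counterscreen; inconclusive = no clear call, values can overlap the other calls; inactive = inhibition below 50%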
# TbHK1 rescreen: confirmation of Trypanosoma brucei hexokinase 1 inhibitors; 210 compounds, 10% hits; recombinant TbHK1, G6PDH-coupled NADH A340 absorbance; inhibition, % at 10 µM; shares compounds with Tb hexokinase;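 active = inhibition of at least 50% in both of the two screening runs; inconclusive = at least 50% in one run, below 50% in the other; inactive = inhibition below 50% in both runs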
# Numbers stand for hits; – = inactive; ? = inconclusive; · = no result given.
SMILES,Rad51 HR inh,Tb hexokinase,p47phox inh,MDM2 E3 inh,G6PDH counter,TbHK1 rescreen
CCC1(C)Cc2c(C#N)c(N)n(-c3ccccc3)c(=S)c2CO1 (stereo not drawn),·,–,–,·,·,·
O=C(Nc1ccc2c(c1)OCCO2)C1CCN(S(=O)(=O)c2cccs2)CC1,–,–,–,–,·,·
CCS(=O)(=O)N1CCC(C(=O)NCCN2CCN(Cc3ccccc3)CC2)CC1,–,50,–,–,–,–
Cc1c(NS(=O)(=O)c2ccc(Cl)c(C(=O)OCC(=O)NCc3ccco3)c2)c(=O)n(-c2ccccc2)n1C,–,–,–,–,·,·
COc1ccc(-c2nc(C3CCCCC3)no2)cc1OC,–,64,–,–,–,–
CCC1(C)Cc2c(C#N)c(N)sc(=S)c2CO1 (stereo not drawn),–,83,–,–,73,?
O=C1OC(N2CCN(C(=O)C3CCCO3)CC2)c2ccccc21 (stereo not drawn),–,63,–,–,–,–
Cc1ccc(Cn2c(-n3nc(C)cc3C)nc3c2c(=O)[nH]c(=O)n3C)cc1,–,56,–,–,–,–
CCOCCCNC(=O)C(NC(=O)c1ccc(NC(C)=O)cc1)c1ccc(C)cc1 (stereo not drawn),·,–,–,–,·,·
COc1ccc(S(=O)(=O)NNC(=O)C(=O)NNc2ccccn2)cc1,–,53,–,–,–,–
Cc1ccc2c(c1)N(CC(=O)NC1CCCc3ccccc31)C(=O)CO2 (stereo not drawn),–,66,–,–,–,–
CCOCCCNC(=O)C(NC(=O)c1cnccn1)c1ccc(C)cc1 (stereo not drawn),–,55,–,–,–,–
O=C(O)CCN=C1CCCc2ccccc2N1,–,54,–,–,–,–
Cc1cc(C)n(-c2nc3c(c(=O)[nH]c(=O)n3C)n2Cc2cccc(Br)c2)n1,–,–,–,–,·,·
CCN1/C(=C/C=C/c2oc3ccc4ccccc4c3[n+]2CC)Oc2ccc3ccccc3c21,–,100,–,–,132,85
CCC(=O)NC(=S)NNC(=O)c1ccc(OC)cc1,–,–,–,–,·,·
c1ccc(-c2nc(C3CCCCC3)no2)cc1,–,–,–,–,·,·
Cc1ccc(NC(=O)C2(S(=O)(=O)c3ccc(C)cc3)CC2)cc1,–,–,–,–,·,·
COc1ccc(CNC2=CC(=O)CC(C)(C)C2)cc1,–,57,–,–,–,–
CCCCOc1ccc(C(=O)NNC(=S)NC(=O)CC)cc1,·,58,–,–,–,–
CCC(C)COC(=O)C(C#N)c1nc2ccccc2nc1N1CCCCC1 (stereo not drawn),–,56,–,–,–,–
O=S(=O)(Cc1ccccc1Cl)CC(O)COc1ccccc1Cl (stereo not drawn),–,53,–,–,–,–
COc1ccccc1NCC(=O)NNCC(=O)Nc1ccc(F)c(Cl)c1,–,–,–,–,·,·
CC(=O)Nc1ccc(/C=C2/Sc3ccccc3C2=O)cc1,–,–,–,–,·,·
Cn1nc(-c2ccc(Cl)cc2)nc2c(=O)n(C)c(=O)nc1-2,–,79,–,–,66,57
SMILES,Rad51 HR inh,Tb hexokinase,p47phox inh,MDM2 E3 inh,G6PDH counter,TbHK1 rescreen
O=c1nc2c(O)cccn2c2c1c(=O)[nH]c1ccccc12,–,56,–,–,–,70
Cc1ccc2c(c1)N(CC(=O)NC1CCC(C)CC1)C(=O)CO2 (stereo not drawn),–,–,–,–,·,·
CC(NC(=O)c1cc(S(=O)(=O)N(C)C)ccc1N1CCCC1)C1CC2CCC1C2 (stereo not drawn),–,–,–,–,·,·
C=CCN(Cc1nc(-c2cc(OC)ccc2OC)oc1C)C1CCS(=O)(=O)C1 (stereo not drawn),–,–,–,–,·,·
CC1(C(=O)CSc2n[nH]c(-c3ccccc3Cl)n2)CCC(=O)O1 (stereo not drawn),–,67,–,–,–,–
COc1ccc(NC(=O)CC2C(=O)N(c3ccc(F)cc3)C(=S)N2NC(=O)c2ccc(Cl)cc2)cc1 (stereo not drawn),–,–,–,–,·,·
Nc1nccc(-c2ccc(-n3cccc3)cc2)n1,–,–,–,–,·,·
O=C(CCC(=O)Nc1ccc(Oc2ccccc2)cc1)NCCO,–,50,–,–,–,–
Cc1ccc(SCCC(=O)OCC(=O)NCC2CCCCC2)cc1,–,–,–,–,·,·
O=C(Nc1ccc2c(c1)OCCO2)C1CCCN(S(=O)(=O)c2cccs2)C1 (stereo not drawn),·,58,–,–,–,–
CC[n+]1c(/C=C/N(C)c2ccccc2)oc2ccc(Cl)cc21,–,–,–,–,·,·
COCCN(CC(=O)NCc1ccc2c(c1)OCO2)C(=O)CCC(=O)Nc1nccs1,–,–,–,–,·,·
COC(=O)C1(S(=O)(=O)c2ccc(C)cc2)CCOCC1,–,62,–,–,–,–
CCCCc1oc2ccccc2c1C(=O)c1cc(I)c(OCCN(CC)CC)c(I)c1,–,63,–,·,–,–
Cc1ccccc1N1C(=O)CC1(C#N)c1ccc(OCc2ccccc2)cc1 (stereo not drawn),–,–,–,–,·,·
CC(=O)Nc1nc2ccccc2n1CCOc1ccccc1Cl,–,52,–,–,–,–
COc1ccccc1/C=C/C(=O)NCc1cccnc1,–,–,–,–,·,·
CCS(=O)(=O)N1CCC(C(=O)NCCc2ccccc2)CC1,–,–,–,–,·,·
COc1ccc(C(=O)Nc2cc(Cl)ccc2C(=O)O)cc1,–,53,–,–,–,65
CCNc1nc(NCC)nc(Oc2ccc(OCc3ccccc3)nn2)n1,·,–,–,–,·,·
O=C(C1=C[C@@H](C2CC2)C[C@@H](OCc2ccc(CO)cc2)O1)N1CCN(Cc2ccccc2)CC1,–,–,·,·,·,·
O=C(C1CCCO1)N1CCN(c2ncccn2)CC1 (stereo not drawn),–,56,–,–,–,–
CCCCn1c(N)c(N(CC)C(=O)c2cccc(OC)c2)c(=O)[nH]c1=O,–,–,–,–,·,·
CC1CC2(CC(C)(C(=O)CSc3n[nH]c(-c4ccccc4Cl)n3)OC2=O)C(=O)O1 (stereo not drawn),–,–,–,–,·,·
Cc1nn(C)c(C)c1C(=O)NN,–,54,–,–,–,–
SMILES,Rad51 HR inh,Tb hexokinase,p47phox inh,MDM2 E3 inh,G6PDH counter,TbHK1 rescreen
N#CCN1C(=O)C2CCCN2c2ccc(S(=O)(=O)N3CCOCC3)cc21 (stereo not drawn),–,–,–,–,·,·
C/C(=N\NC(=O)c1ccc(COc2ccccc2)cc1)c1ccncc1,·,–,·,–,·,·
O=[N+]([O-])c1cc(-c2csc(NC(CO)c3nc4ccccc4n3CCOCCO)n2)ccc1Cl (stereo not drawn),–,·,·,·,·,·
COCCNC(=O)CN(Cc1ccc2c(c1)OCO2)C(=O)CCC(=O)Nc1nccs1,–,53,–,–,–,–
O=C(CSc1nnc(COc2ccccc2)o1)NCCc1ccccc1,–,73,–,–,–,–
O=C(Nc1ccc2c(c1)OCO2)C1CCCN(S(=O)(=O)c2cccs2)C1 (stereo not drawn),·,55,–,–,–,–
